Rows were chosen to be rich in hits. Some 2.5% of all compounds tested hit in one or more screens of this group.
SIAE primary = inhibitors of human sialic acid acetylesterase SIAE | Q9HAT2 | SIAE FP-Rh probe binding, fluorescence polarization | inhibition, % at 9.66 µM | hit rate 0.69% among 370,000;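 active = inhibition above a cutoff: mean of compounds within the control limits plus 3 SD of those, cut at about 17% in these data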
PRMT1 FP inh = inhibitors of human PRMT1; Q99873; recombinant PRMT1, activity-based probe fluorescence polarization; inhibition, % at 2.79 µM; hit rate 1.3% among 370,000;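 active = inhibition above about 21% made by adding two undisclosed values, limit read from the data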
HTRA1 inh = inhibitors of human serine peptidase HTRA1; recombinant HTRA1, FP-rhodamine activity-based probe, fluorescence polarization; inhibition, % at 5.96 µM; hit rate 0.5% among 340,000; AID 504803; in the data active = inhibition above about 36%
Target sequence (Q92743 whole entry, looked up): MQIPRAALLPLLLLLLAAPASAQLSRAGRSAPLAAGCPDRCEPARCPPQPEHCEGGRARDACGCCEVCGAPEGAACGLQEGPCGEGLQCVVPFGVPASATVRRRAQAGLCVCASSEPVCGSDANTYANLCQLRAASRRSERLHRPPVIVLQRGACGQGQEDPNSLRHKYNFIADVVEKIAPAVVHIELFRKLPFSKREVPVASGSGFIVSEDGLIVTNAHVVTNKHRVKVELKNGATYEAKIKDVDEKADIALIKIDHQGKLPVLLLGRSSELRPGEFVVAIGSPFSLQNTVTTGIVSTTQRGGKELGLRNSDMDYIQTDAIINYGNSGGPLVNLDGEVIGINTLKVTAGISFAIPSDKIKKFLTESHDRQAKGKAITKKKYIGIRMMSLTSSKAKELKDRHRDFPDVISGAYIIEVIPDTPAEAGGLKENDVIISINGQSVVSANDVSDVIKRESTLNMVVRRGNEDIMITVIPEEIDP
mABHD4 FP = ABHD4 (mouse) inhibition, primary FP screen | Q8VD66 | purified mABHD4, FP-Rh probe fluorescence polarization | inhibition, % at 8.92 µM | hit rate 0.54% among 370,000 | AID 720543;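 active = inhibition exceeding the mean over every tested compound plus 3 SD, cut at about 30% in these data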
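Test system: mABHD4 protein | Buffer or medium: HEPES pH 7.0 buffer, 150 mM NaCl, 0.01% Pluronic F-127 | Probe or stimulus: FP-Rh fluorescent activity-based probe, added after compound pre-incubation | Timing: Pre-incubation 45 min, probe exposure 60 min, at 25 °C | Technique: Fluorescence polarization, excitation 525 nm, emission 598 nm, BODIPY TMR filters | Repeats: Single well per compound (singlicate)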
TCR-CD3 inh = human TCR-CD3 binding inhibition | TAMRA-labeled TCR probe fluorescence, biochemical | inhibition, % at 9.4 µM | hit rate 0.37% among 360,000;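 also: recombinant mutant TCR 2C K166C tagged with TAMRA read by polarization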
HTRA1 conf = confirmation of human HTRA1 inhibitors; recombinant HTRA1, FP-rhodamine activity-based probe, fluorescence polarization; hit rate 66% among 1,600; shares compounds with HTRA1 inh; AID 540248; inhibition, % at 5.96 µM;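 active = mean inhibition over three repeats above a set limit taken from the earlier primary screen, cut at about 37% in these data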;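 also: inhibitors block probe binding so polarization drops and inhibition rises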
BSA TAMRA ctr = BSA probe counter-screen for TCR-CD3 inhibitors | AID 652035 | shares compounds with TCR-CD3 inh | TAMRA-labeled BSA probe fluorescence counterscreen | inhibition, % at 9.4 µM | hit rate 10% among 1,200; in the data active = inhibition above about 23%
TCR-CD3 inh conf = TCR-CD3 interaction inhibition, confirmation; shares compounds with TCR-CD3 inh; TAMRA-labeled TCR probe fluorescence binding assay; inhibition, % at 9.4 µM; hit rate 48% among 1,200; AID 652036
PRMT1 confirm = confirmation of human PRMT1 inhibitors | shares compounds with PRMT1 FP inh | recombinant His-PRMT1, activity-based probe fluorescence polarization | inhibition, % at 2.79 µM | hit rate 42% among 3,300 | AID 687036;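 active = mean inhibition across replicates above the hit cutoff derived for the earlier primary screen, cut at about 22% in these data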
mABHD4 conf = confirmation of mouse ABHD4 inhibitors; shares compounds with mABHD4 FP; inhibition, % at 8.92 µM; purified mABHD4, FP-Rh probe fluorescence polarization; AID 720658; hit rate 55% among 1,800;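 active = mean inhibition across replicates above the hit cutoff set in the primary screen, cut at about 30% in these data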
SIAE confirm = human SIAE inhibition, confirmation; shares compounds with SIAE primary; hit rate 13% among 2,300; inhibition, % at 9.66 µM; SIAE FP-Rh activity-based probe, fluorescence polarization;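 active = mean inhibition of the replicates above the hit cutoff set in the primary screen, cut at about 17% in these data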;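 also: inhibitors lower polarization as more probe stays unbound to SIAE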
Numbers stand for hits; – = inactive; · = no result shown. Rule as the data show it, unless noted: active = inhibition above about 19%; inactive = the rest.

SMILES	SIAE primary	PRMT1 FP inh	HTRA1 inh	mABHD4 FP	TCR-CD3 inh	HTRA1 conf	mABHD4 conf	SIAE confirm	others
COc1cc(-c2nc(-c3ccccc3)c(-c3cccs3)[nH]2)cc(OC)c1O	20	–	43	35	–	–	44	–
CCOC(=O)C1=C(C)N=C2c3ccccc3C(=O)C2C1c1ccc(Cl)cc1 (stereo unspecified)	19	–	38	35	–	–	66	–
CCOC(=O)[C@@]12CN(C(=O)OC(C)(C)C)CC=C1N(Cc1ccc(OC)cc1)C(=O)[C@H]2CC(=O)NCCCN1CCCC1=O	–	–	·	–	·	·	·	·
C[C@@H]1COc2cc(Br)ccc2S(=O)(=O)N1Cc1cn(Cc2ccc(Br)cc2)nn1	–	–	·	–	·	·	·	·
COc1cc(CNc2ccc(O)cc2)cc(Br)c1OCc1ccccc1	26	–	57	52	22	–	–	–
C=CC(=O)Nc1cccc(Oc2cc(Cl)nc3[nH]ccc23)c1	–	–	–	–	–	·	·	·
COc1cccc(/C=N/NC(=O)c2oc3nc(-c4ccccc4)cc(-c4ccco4)c3c2N)c1	–	–	–	–	–	·	·	·
NS(=O)(=O)c1ccc(N=Nc2c(O)ccc3ccccc23)cc1	–	–	–	–	–	·	·	·
CC(=O)C(=Nc1ccccc1Cl)NNc1ccc(Cl)cc1	18	71	47	43	–	–	–	–
O=C(c1ccccc1)c1ccc2nc(-c3ccco3)c(-c3ccco3)nc2c1	25	34	45	44	–	191	–	–
Cc1[nH]c2ccccc2c1/C=N/n1cnnc1	–	–	–	–	–	·	·	·
Cc1c(Br)c(=O)oc2c(Br)c(O)ccc12	–	–	–	–	–	·	·	·
Oc1ccc(/C=N/Nc2ccnc3cc(Cl)ccc23)c(O)c1O	41	–	66	38	20	65	56	33	BSA TAMRA ctr=–;TCR-CD3 inh conf=22
O=c1c2ccccc2nc(N/N=C/c2c(O)ccc3ccccc23)n1O	18	–	62	34	–	68	34	–
CCN(CC)c1ccc(/C=N/NC(=O)c2cc3ccccc3[nH]2)cc1	–	–	–	–	–	·	·	·
COc1ccccc1NC(CC(=O)c1ccccc1)C(=O)OCC(=O)c1ccc(C)cc1 (stereo unspecified)	–	–	–	–	–	·	·	·
CC(C)N1C(=O)CC(Nc2cccc3cccc(N)c23)C1=O (stereo unspecified)	32	–	36	36	–	–	·	–
Oc1ccc(-c2csc(Nc3cccc4ccccc34)n2)cc1O	26	–	71	–	–	71	·	–
Cc1ccc(OCCOc2c(Cl)cc(Cl)cc2Cl)c([N+](=O)[O-])n1	–	–	·	–	·	·	·	·
Oc1ccc(NCc2cccs2)cc1	20	–	37	54	21	–	–	–	BSA TAMRA ctr=–;TCR-CD3 inh conf=–
CN(C)S(=O)(=O)c1cccc(NC(=S)N/N=C/c2ccc(O)c(O)c2O)c1	35	36	45	32	51	49	82	27	PRMT1 confirm=84
Oc1ccc(NCc2cccc(OCc3ccc(F)cc3)c2)cc1	40	–	58	49	25	–	–	–	BSA TAMRA ctr=–;TCR-CD3 inh conf=–
CCN(C(=O)c1c(N)cnn1C)c1ccccc1	–	–	–	–	–	·	·	·
CCn1c(CSc2n[nH]c(N)n2)nc2cc(C(=O)O)ccc21	36	–	43	–	94	67	·	31	BSA TAMRA ctr=137;TCR-CD3 inh conf=97
Cc1ccc(-c2cc(-c3nnc(SCC(=O)NC4CCCCC4)n3N)[nH]n2)cc1	–	–	·	–	·	·	·	·
SMILES	SIAE primary	PRMT1 FP inh	HTRA1 inh	mABHD4 FP	TCR-CD3 inh	HTRA1 conf	mABHD4 conf	SIAE confirm	others
O=C(NC1=NC2(C=C3CCCCC3n3c(=O)n(-c4ccccc4)c(=O)n32)CN1CC1CC1)c1ccccc1 (stereo unspecified)	–	–	·	–	·	·	·	·
NNC(=O)c1oc2nc(-c3cccs3)cc(-c3ccco3)c2c1N	55	–	57	–	–	48	·	75
CC1=C(O)C(=O)C(c2c(C)cc(C)c(Br)c2C)=C(O)C1=O	–	25	84	79	23	74	74	·	BSA TAMRA ctr=–;TCR-CD3 inh conf=–;PRMT1 confirm=23
Nc1ccc(-n2nc3ccccc3n2)cc1	–	–	–	–	–	·	·	·
Oc1c(N=Nc2ccccn2)ccc2ccccc12	–	–	51	35	–	38	–	·
Cc1cc(C)c(S(=O)(=O)NCCn2c(C)cc3ccccc32)c(C)c1	24	–	66	60	71	–	–	–	BSA TAMRA ctr=–;TCR-CD3 inh conf=–
CCOC(=O)C(C(=O)OCC)c1cc(Br)c2noc3c2c1C(=O)c1ccccc1-3	22	32	48	–	–	–	·	–	PRMT1 confirm=53
O=C1Nc2ccccc2/C1=N\N=C\c1ccc(O)c(O)c1	–	32.7	49.4	47.6	32.0	78.0	44.1	·	BSA TAMRA ctr=–;TCR-CD3 inh conf=41.0
Cc1ccc(C(=O)N2CCN(c3ccc(NC(=O)c4cc(C)cc(C)c4)cc3)CC2)cc1	–	–	–	–	–	·	·	·
Cc1ccc(C2C3CSCC=C3C(C#N)=C(N)C2(C#N)C#N)cc1 (stereo unspecified)	–	–	–	–	–	·	·	·
c1ccc(-c2ccnc3nc(N4CCN(c5ccccc5)CC4)nn23)cc1	–	–	–	–	–	·	·	·
Cc1cc(C)c(S(=O)(=O)NCc2ccc3c(c2)cc(C)n3C)c(C)c1	39	–	60	55	71	–	–	–	BSA TAMRA ctr=30;TCR-CD3 inh conf=26
Cc1cc2cc(CNS(=O)(=O)c3ccc4ccccc4c3)ccc2n1C	26	–	67	51	58	–	–	–	BSA TAMRA ctr=–;TCR-CD3 inh conf=–
Oc1ccc(Cl)cc1CNc1cccc2cccnc12	20	–	49	36	–	–	–	–
OC(c1ccccc1)(c1ccccc1)C1CCN(CCCNc2ccc(C(F)(F)F)cc2)CC1	–	–	·	–	·	·	·	·
CCC(=O)NCCn1c(C)cc2ccccc21	·	·	–	·	·	·	·	·
CC(=O)CC[C@@H]1CC[C@]2(CCCN(C(=O)C3CCCCC3)C2)O1	–	–	·	–	·	·	·	·
